This passage reports inhibition, Activity and IC50 results from ChEMBL document CHEMBL4145639, “Cytochalasans Produced by the Coculture of Aspergillus flavipes and Chaetomium globosum” (J Nat Prod, 2018).

Structures are written as SMILES. Active and inactive are the calls of the source. The calls are words filed in the database; no cut-off is given here.

One test has as its system Murine T-cell line. Briefly: Immunomodulatory activity in Kunming mouse T cells assessed as inhibition of ConA-induced cell proliferation at 40 uM after 48 hrs by MTT assay. It is filed as functional, cell-based. In a few lines:
(§1)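 Splenocytes came from three male KM mice (25 g), seeded at 5 × 10^5 cells/well. Stimulation was 5 μg/mL ConA (T cells) or 10 μg/mL LPS (B cells), with compounds in DMSO at final 40 μM. After 48 h culture, MTT was read at 570 nm. Stimulated and unstimulated controls set baseline proliferation.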
Background: Tetrazolium assays rely on reduction of a dye to a coloured formazan, in cell work by metabolically active cells.

The next test has as its system B-cell line. The experiment in a line: Immunomodulatory activity in Kunming mouse B cells assessed as inhibition of LPS-induced cell proliferation at 40 uM after 48 hrs by MTT assay. The test is classed as functional, cell-based. In a few lines: as §1
The subject of another test is Staphylococcus aureus. Briefly: Antimicrobial activity against Staphylococcus aureus by agar well diffusion method. The test is classed as functional, organism-based. In a few lines: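 Agar-well diffusion against S. aureus (Gram-positive) and a Gram-negative organism the paper calls C. bacillus. Cefotaxime sodium and tetracycline served as positive controls, with solvent DMSO as the negative control.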
A general note: A growth-free zone around the sample is the usual read-out of agar diffusion tests.

The subject of the next test is Escherichia coli. The experiment in a line: Antimicrobial activity against Escherichia coli by agar well diffusion method.
In the next test the test system is MCF7. The experiment in a line: Antiproliferative activity against human MCF7 cells after 48 hrs by MTT assay. The test is classed as functional, cell-based. As to conditions: MCF7, 48 h. In a few lines:
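Cells were grown in RPMI 1640 with 10% FBS, penicillin and streptomycin at 37 °C in 5% CO2 and seeded at 5000 cells/well. Compounds (50, 25, 12.5, 6.25, 3.12, 1.56 μM; final DMSO 0.5%) were added 24 h later and incubated 48 h. MTT was added for 4 h, cells lysed in SDS/isopropanol/HCl, and A570 read. Runs were triplicate, with doxorubicin as positive control. IC50 came from means ± SEM.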

For `C/C1=C\[C@@H](C)C/C=C/[C@H]2[C@@H]3O[C@]3(C)[C@@H](C)[C@H]3[C@H](C(O)c4c[nH]c5ccccc45)NC(=O)[C@]32C(=O)CC[C@H](O)C1=O` (stereo in doubt; 6), the inhibition entry in the test on Murine T-cell line and in the test on B-cell line was “Active” throughout. Besides, the outcome in the test with Staphylococcus aureus and in the test with Escherichia coli was inactive.

For `C=C1[C@@H](C)[C@H]2[C@H](C(OC)c3c[nH]c4ccccc34)NC(=O)[C@]23C(=O)CC[C@H](O)C(=O)/C(C)=C/[C@@H](C)C/C=C/[C@H]3[C@@H]1O` (stereo in doubt; 7), the inhibition entry in the test with Murine T-cell line and in the test with B-cell line was “Active” throughout. For the same compound, the result with Staphylococcus aureus and in the test on Escherichia coli was inactive.

For orientation: IC50 means the midpoint of a concentration-inhibition curve. Low values mean inhibition by little substance, high ones a need for much substance. In the test with MCF7, `C/C1=C\[C@@H](C)C/C=C/[C@H]2[C@H](O)[C@@]3(C)O[C@@]4(CC56OC5Nc5ccccc56)NC(=O)[C@]2(C(=O)CC[C@H](O)C1=O)[C@H]4[C@@H]3C` (stereo in doubt; 11) [listing 1 of 2 here] registered an IC50 of 27.9 µM.

For the compound `C/C1=C\[C@H]2C=C(CO)[C@@H](C)[C@H]3[C@H](CC(C)C)NC(=O)[C@]32C(=O)CC[C@H](O)C(=O)CC1`, in the test with Murine T-cell line, the inhibition result is “Active”. The result with Staphylococcus aureus and in the test with Escherichia coli was inactive.

As to `C/C1=C\[C@@H](C)C/C=C/[C@H]2[C@H](O)[C@@]3(C)O[C@@]4(CC56OC5Nc5ccccc56)NC(=O)[C@]2(C(=O)CC[C@H](O)C1=O)[C@H]4[C@@H]3C` (stereo in doubt; 11) [listing 2 of 2 here], the result in the test on Staphylococcus aureus and in the test with Escherichia coli was inactive.

For `COC(c1c[nH]c2ccccc12)[C@@H]1NC(=O)[C@@]23C(=O)CC[C@H](O)C(=O)/C(C)=C/[C@@H](C)C/C=C/[C@H]2[C@H](O)C(C)=C(C)[C@@H]13` (stereo in doubt; 9), the inhibition result in the test on Murine T-cell line and in the test on B-cell line was “Active” each time. Moreover, the result with Staphylococcus aureus and in the test on Escherichia coli was inactive.

Compound `C=C1[C@@H](C)[C@H]2[C@H](C(OC)c3c[nH]c4ccccc34)NC(=O)[C@]23C(=O)CC[C@H](O)C(=O)/C(C)=C/[C@@H](C)C/C=C/[C@H]3[C@@H]1O` (stereo in doubt; 8) [listing 1 of 2 here] returned an IC50 with MCF7 of 20.7 µM.

As to `C/C1=C\[C@@H](C)C/C=C/[C@H]2[C@@H]3O[C@]3(C)[C@@H](C)[C@H]3[C@H](C(O)c4c[nH]c5ccccc45)NC(=O)[C@]32C(=O)CC[C@H](O)C1=O` (stereo in doubt; 5), the inhibition result in the test on Murine T-cell line was “Active”. Further, the result with Staphylococcus aureus and with Escherichia coli was inactive.

For `C/C1=C\[C@H]2C=C(CO)[C@@H](C)[C@H]3[C@H](CC(C)C)NC(=O)[C@]32C(=O)CC[C@@H](O)C(=O)CC1`, in the test on Murine T-cell line, the inhibition entry is “Active”. The result in the test on Staphylococcus aureus and in the test on Escherichia coli was inactive.

As for `COC(c1c[nH]c2ccccc12)[C@@H]1NC(=O)[C@@]23C(=O)CC[C@H](O)C(=O)/C(C)=C/[C@@H](C)C/C=C/[C@H]2[C@H](O)C(C)=C(C)[C@@H]13` (stereo in doubt; 10), the inhibition entry in the test on B-cell line was “Active”. Also, the result in the test on Staphylococcus aureus and in the test on Escherichia coli was inactive.

On to `C/C1=C\[C@H]2C=C(CO)[C@@H](C)[C@H]3[C@H](CC(C)C)NC(=O)[C@]32C(=O)CCC(=O)[C@@H](O)CC1`, for which the inhibition entry in the test on Murine T-cell line is “Active”. In addition, the outcome in the test with Staphylococcus aureus and in the test with Escherichia coli was inactive.

In the case of `C/C1=C\[C@@H](C)C/C=C/[C@H]2[C@H](O)[C@@]3(C)O[C@@]4(CC(=O)c5ccccc5N)NC(=O)[C@]2(C(=O)CC[C@H](O)C1=O)[C@H]4[C@@H]3C`, in the test on Murine T-cell line, the inhibition result is “Active”. The outcome in the test on Staphylococcus aureus and in the test with Escherichia coli was inactive.

Regarding `C/C1=C\[C@H]2C=C(CO)[C@@H](C)[C@H]3[C@H](CC(C)C)NC(=O)[C@]32C(=O)CCC(=O)[C@H](O)CC1`, in the test with B-cell line, the inhibition entry is “Active”. Further, the result in the test on Staphylococcus aureus and with Escherichia coli was inactive.

On to `C=C1[C@@H](C)[C@H]2[C@H](C(OC)c3c[nH]c4ccccc34)NC(=O)[C@]23C(=O)CC[C@H](O)C(=O)/C(C)=C/[C@@H](C)C/C=C/[C@H]3[C@@H]1O` (stereo in doubt; 8) [listing 2 of 2 here], for which the inhibition entry with Murine T-cell line and in the test with B-cell line was “Active” each time. The outcome with Staphylococcus aureus and in the test with Escherichia coli was inactive.

As for `C/C1=C\[C@@H](C)C/C=C/[C@H]2[C@H](O)[C@@]3(C)O[C@@]4(CC56OC5Nc5ccccc56)NC(=O)[C@]2(C(=O)CC[C@H](O)C1=O)[C@H]4[C@@H]3C` (stereo in doubt; 12), the inhibition entry with Murine T-cell line was “Active”. Besides, the result in the test on Staphylococcus aureus and in the test on Escherichia coli was inactive.
